Experimental data taken from ChEMBL document CHEMBL2401652 (J Med Chem, 2013).
Active and inactive are the calls of the source. The calls are words filed in the database; no cut-off is given here.

How the values were obtained:
[1] = Cytotoxicity against african green monkey Vero cells assessed as cell viability at 60 uM after 24 hrs by MTT assay relative to control; type: cell-based; details: chlorocebus sabaeus, read-out: Activity
Procedure, shortened: (§1)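 Vero and HEK-293T normal cells (1 × 10^4 per well) exposed 24 h to 0, 15, 30, 45, 60 μM at 37 °C, 5% CO2, triplicate; MTT added 3 h; viability relative to vehicle control (0.15% ethanol).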

[2] = Cytotoxicity against human HEK293T cells assessed as cell viability at 60 uM after 24 hrs by MTT assay relative to control; type: cell-based, HEK-293T; details: read-out: Activity; procedure, shortened: as §1
[3] = Binding affinity to DNA (unknown origin) assessed as induction of conformational changes at 300 uM after 2 hrs by CD spectrometric analysis
Procedure, shortened: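 DNA at 1000 μg/mL in 50 mM Tris-HCl, pH 7.5, incubated with ligand for 2 h at 37 °C, then CD spectra recorded at 25 °C. Conformational change was judged from the 275 nm band (base stacking) and the 245 nm band (B-conformation).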

[4] = Binding affinity to DNA (unknown origin) at 100 uM after 2 hrs by UV-Vis absorption spectroscopic analysis
Procedure, shortened: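 DNA (100 μg/mL; stock 1.0 mg/mL in 50 mM Tris-HCl pH 7.5, 50 mM NaCl) with ligand fixed at 100 μM; incubated at 37 °C, then diluted six-fold; absorbance scanned 220–350 nm at 25 °C, 1 cm quartz cell; 260 nm band monitored.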

[5] = test system: PANC-1; experiment: Induction of apoptosis in human PANC1 cells assessed as PARP cleavage at 50 uM after 24 hrs by Western blot analysis; type: functional, cell-based
Procedure, shortened: (§2)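 Cells (1.5 × 10^6) treated 24 h at 25 or 50 μM; 50 μg protein per lane on 10% SDS-PAGE, nitrocellulose, 2% TBS-BSA block, primary antibody overnight at 4 °C, HRP secondary, ECL detection; β-actin loading control; untreated controls in parallel.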

[6] = test system: T98G; experiment: Induction of apoptosis in human T98G cells assessed as PARP cleavage at 50 uM after 24 hrs by Western blot analysis; type: functional, cell-based
Procedure, shortened: (§3)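 Cells (1.5 × 10^6) exposed 24 h to compound (25 or 50 μM). 50 μg protein per lane resolved on 10% SDS-PAGE and transferred to nitrocellulose. Membrane blocked in 2% TBS-BSA, then probed with primary antibody overnight at 4 °C and HRP secondary. Detection by ECL, with β-actin as loading control. Untreated control run in parallel.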

[7] = test system: PANC-1; experiment: Induction of apoptosis in human PANC1 cells assessed as procaspase-9 cleavage at 50 uM after 24 hrs by Western blot analysis; type: functional, cell-based; procedure, shortened: as §3
[8] = test system: PANC-1; experiment: Induction of apoptosis in human PANC1 cells assessed as procaspase-8 cleavage at 50 uM after 24 hrs by Western blot analysis; type: functional, cell-based; procedure, shortened: as §2
[9] = test system: T98G; experiment: Induction of apoptosis in human T98G cells assessed as procaspase-9 cleavage at 50 uM after 24 hrs by Western blot analysis; type: functional, cell-based; procedure, shortened: as §3
[10] = test system: PANC-1; experiment: Induction of apoptosis in human PANC1 cells assessed as procaspase-7 cleavage at 50 uM after 24 hrs by Western blot analysis; type: functional, cell-based; procedure, shortened: as §2
[11] = test system: T98G; experiment: Induction of apoptosis in human T98G cells assessed as procaspase-8 cleavage at 50 uM after 24 hrs by Western blot analysis; type: functional, cell-based; procedure, shortened: as §3
[12] = test system: T98G; experiment: Induction of apoptosis in human T98G cells assessed as procaspase-7 cleavage at 50 uM after 24 hrs by Western blot analysis; type: functional, cell-based; procedure, shortened: as §3
[13] = test system: PANC-1; experiment: Downregulation of total Bid expression in human PANC1 cells at 50 uM after 24 hrs by Western blot analysis; type: functional, cell-based; procedure, shortened: as §2
[14] = test system: PANC-1; experiment: Downregulation of Bcl-xL expression in human PANC1 cells at 50 uM after 24 hrs by Western blot analysis; type: functional, cell-based; procedure, shortened: as §2
[15] = test system: T98G; experiment: Downregulation of total Bid expression in human T98G cells at 50 uM after 24 hrs by Western blot analysis; type: functional, cell-based; procedure, shortened: as §2
[16] = test system: T98G; experiment: Downregulation of Bcl-xL expression in human T98G cells at 50 uM after 24 hrs by Western blot analysis; type: functional, cell-based; procedure, shortened: as §2
[17] = test system: T98G; experiment: Induction of apoptosis in human T98G cells assessed as induction of DNA damage at 20 uM after 24 hrs by comet assay relative to untreated control; type: functional
Procedure, shortened: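 T98G cells (1 × 10^5) treated 24 h with 0 or 20 μM. About 20000 cells embedded in 0.5% low-melting agarose and lysed overnight at 4 °C at pH 10. Alkaline electrophoresis (pH 13) for 30 min at 300 mA at 4 °C, then ethidium bromide staining. Tail length (nucleus centre to tail tip) from ≥20 comets, reported as mean ± SD.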

[18] = test system: K562; experiment: Cytotoxicity against human K562 cells assessed as growth inhibition after 24 hrs by MTT assay; type: functional, cell-based
Procedure, shortened: (§4)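 Log-phase cells (1 × 10^4 per well) treated 24 h with 0–30 μM at 37 °C, 5% CO2, in triplicate; MTT added for final 3 h; vehicle 0.15% ethanol; IC50 from three separate days, mean ± SE.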

[19] = test system: T98G; experiment: Cytotoxicity against human T98G cells assessed as growth inhibition after 24 hrs by MTT assay; type: functional, cell-based; procedure, shortened: as §4
[20] = test system: HCT-116; experiment: Cytotoxicity against human HCT116 cells assessed as growth inhibition after 24 hrs by MTT assay; type: functional, cell-based; procedure, shortened: as §4
[21] = test system: PANC-1; experiment: Cytotoxicity against human PANC1 cells assessed as growth inhibition after 24 hrs by MTT assay; type: functional, cell-based; procedure, shortened: as §4
[22] = test system: A549; experiment: Cytotoxicity against human A549 cells assessed as growth inhibition after 24 hrs by MTT assay; type: functional, cell-based; procedure, shortened: as §4

What does the source list for `CC(C)=CCCC1(C)C=Cc2c(c(C)cc3c2[nH]c2cc(O)ccc23)O1` (configuration not stated) [MAHANINE]?
viability at 24 h, 60 µM [1]: > 85%; viability at 24 h, 60 µM [2]: > 65%

With `CC[n+]1c(-c2ccccc2)c2cc(N)ccc2c2ccc(N)cc21` as the compound, how does the Activity [3] read?
The Activity was “Active”.

Which results are given for `CC(C)=CCC[C@]1(C)C=Cc2c(c(C)cc3c4ccccc4n(C)c23)O1`?
Activity [4]: Active; Activity [5]: inactive; Activity [6]: inactive; Activity [7]: inactive; Activity [8]: inactive; Activity [9]: inactive; Activity [10]: inactive; Activity [11]: inactive; Activity [12]: inactive; Activity [13]: inactive; Activity [14]: inactive; Activity [15]: inactive; Activity [16]: inactive; Activity [17]: inactive; growth inhibition (GI) [18]: Active; growth inhibition (GI) [19]: Active; growth inhibition (GI) [20]: Active; growth inhibition (GI) [21]: Active; growth inhibition (GI) [22]: Active
